Experimental data pooled from the literature.
Read-out: cell growth or viability

Cc1c(C(=O)O)ccc2c3n(nc12)[C@@H]1[C@H](C3)N(CC2CC2)[C@@]2(C(=O)Nc3cc(Cl)ccc32)[C@H]1c1cccc(Cl)c1F — IC50 (hTERT-RPE1): 16 nM
CC(C)C[C@@H]1NC(=O)[C@@H](N(C)C(=O)[C@H](CC2CCC2)NC(=O)[C@@H]2C[C@@H](F)CN2C(=O)C2(C(F)(F)F)CC(F)(F)C2)CCCCNC(=O)C2(CC2)NC(=O)[C@H](Cc2cc(Cl)ccc2Cl)N(C)C1=O — GI50 (NCI-H526; MTT; 5 days): 240 nM
Cc1c(Cc2ccccc2)c(=O)oc2c(C)c(OCC(=O)NN=Cc3ccc([N+](=O)[O-])cc3)ccc12 — viability (MDA-MB-231; MTT; 125 µg/mL): 23.7%
COc1cccc(CNC[C@@](C)(O)[C@@H]2CC[C@@H](C)C[C@H]2OCc2ccccc2)c1 — inhibition (MDA-MB-231; MTT; 10 µM, 72 h): 36%
CCc1c(C)c2ccc(OCC=Cc3ccccc3)c(C)c2oc1=O — viability (MDA-MB-231; MTT; 1000 µg/mL): 2.75%
O=C(C=Cc1ccccc1)Nc1cccc(-c2ccnc(N3CCC(O)CC3)c2)c1 — inhibition (MDA-MB-231; MTT; 5 µM): 61.6%
CCNC(=S)NNC(=O)COc1ccc2c(C)c(CC)c(=O)oc2c1C — viability (MDA-MB-231; MTT; 62.5 µg/mL): 84.5%
COc1ccc(CNC[C@](O)(COCc2ccc(OC)cc2)[C@@H]2CC[C@@H](C)C[C@H]2OCc2ccc(OC)cc2)cc1 — inhibition (MDA-MB-231; MTT; 10 µM, 72 h): 96.8%
C=CC(=O)NC1CCN(c2ncc3ncnc(Nc4ccc(Oc5ccc6c(c5)ncn6C)c(C)c4)c3n2)CC1 — EC50 (LCLC-103H): 2.82 nM
CCc1c(C)c2ccc(OCc3nnc(S)n3N)c(C)c2oc1=O — viability (MDA-MB-231; MTT; 31.25 µg/mL): 94.3%
C[C@H](NC(=O)[C@H](CC(=O)NCC(C)(C)C)NC(=O)C(=O)c1c[nH]c2ccccc12)C(=O)NCc1ccc(F)cc1F — IC50 (A-375; resazurin; 48 h): 8870 nM
C[C@@H]1CC[C@@H]([C@](C)(O)CNCc2ccccc2)[C@H](OCc2ccccc2)C1 — inhibition (MDA-MB-231; MTT; 10 µM, 72 h): 76.8%
Cc1c(Cc2ccccc2)c(=O)oc2c(C)c(OCC(=O)NN=Cc3ccc(Cl)cc3)ccc12 — viability (MDA-MB-231; MTT; 1000 µg/mL): 17.1%
O=C(C=Cc1ccccc1)Nc1cc(-c2ccnc(N3CCC(O)CC3)c2)ccn1 — IC50 (MDA-MB-231; MTT; 72 h): 3 nM
C[C@@H]1CC[C@@H]([C@](O)(CNCc2ccccc2)COCc2ccc(F)cc2)[C@H](OCc2ccc(F)cc2)C1 — inhibition (MDA-MB-231; MTT; 30 µM, 72 h): 101%
